# Rows were chosen to be rich in hits. Some 3.5% of all compounds tested hit in one or more screens of this group.
# MrgX1 ag = human MrgX1 receptor agonism, primary screen. B-score at 10 µM. 310,000 tested, 0.44% active. MrgX1-HEK293 cells, Fluo-4 calcium fluorescence, agonist mode; hits give high values. Q96LB2;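 active = calcium response B-score plate-corrected fluorescence ratio at least 3 library SD, with starting fluorescence B-score inside 5 SD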
# Target sequence (Q96LB2 whole entry, looked up): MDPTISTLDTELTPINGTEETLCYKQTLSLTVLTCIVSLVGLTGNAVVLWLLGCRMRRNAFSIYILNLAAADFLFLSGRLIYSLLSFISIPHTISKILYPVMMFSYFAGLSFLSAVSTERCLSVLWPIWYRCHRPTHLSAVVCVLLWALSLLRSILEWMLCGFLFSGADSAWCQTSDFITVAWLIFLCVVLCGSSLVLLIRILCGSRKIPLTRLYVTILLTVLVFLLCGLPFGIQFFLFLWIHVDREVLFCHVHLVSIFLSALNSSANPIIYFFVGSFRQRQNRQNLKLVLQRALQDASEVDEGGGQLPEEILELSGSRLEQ
#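 System: HEK293 cells stably expressing human MrgX1 receptor; Dosing: test compound in the initial addition of three; Schedule: overnight plating, then 30 min 37 °C plus 30 min room-temperature dye loading; Detection: kinetic calcium dye fluorescence, Fluo-4 NW; Controls: per-plate positive and negative controls for Z′ factor.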
# RGS4 block = human RGS4 inhibition; HEK293 M3R/RGS4 inducible, Fluo-4 calcium flux; hits give high values; triggered by carbachol at its EC20; B-score at 10 µM; 310,000 tested, 0.45% active; AID 463165;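 active = B-score, a plate-corrected calcium signal, over three deviations above library mean, with baseline fluorescence within five deviations of library mean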;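 note: RGS4 expression induced by doxycycline in cells with stable M3 receptor; B-score is computed from the integrated fluorescence ratio over baseline after carbachol; higher B-score means a larger calcium signal and so more RGS4 inhibition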
# MrgX1 allo act = allosterically activates human MrgX1 receptor signaling; Q96LB2; MrgX1-HEK293, Fluo-4 calcium flux, FDSS; hits give high values; B-score at 10 µM; 310,000 tested, 0.63% active; AID 588675;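 active = plate-corrected calcium response at least 3 library SD above typical, normal starting fluorescence, not activating the receptor alone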;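 note: compound read alongside a low EC10 to EC30 dose of BAM8-22 agonist; peak minus trough fluorescence over baseline measured at the second addition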
# RGS4 pot = potentiators or activators of RGS4 | HEK293 M3R/inducible RGS4, carbachol calcium flux Fluo4; hits give low values | B-score at 10 µM | 310,000 tested, 0.92% active;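 active = B-score of the integrated calcium signal more than 4 SD below the library mean, with starting fluorescence not abnormally high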;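 note: negative B-score means reduced calcium response which marks RGS4 activation or potentiation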
#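 Assay system: HEK293 FlpIn-TREx cells, stable M3R, doxycycline-inducible RGS4 / Probe or stimulus: carbachol, ECmax concentration / Times: overnight RGS4 induction, 30 min dye load 37 °C, 20 min compound RT / Signal: kinetic calcium fluorescence imaging with Fluo4-AM dye, 2 µM / Measure: Agonist-evoked peak-minus-minimum fluorescence over baseline, integrated ratio, B score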
# MrgX1 antag = blocks BAM8-22 activation of human MrgX1 receptor; MRGX1-HEK293 calcium flux, Fluo-4, BAM8-22 antagonism; hits give low values; B-score at 10 µM; 310,000 tested, 1.3% active; AID 588676;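 active = calcium-response B-score plate-corrected more than 3 library SD below zero, starting fluorescence within 5 deviations, no agonist response on first addition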;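 note: peak minus trough fluorescence over baseline after final BAM8-22 challenge near maximal dose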
# MrgX1 allo conf = human MrgX1 positive allosteric modulation, re-confirmation. shares compounds with MrgX1 allo act. MrgX1-HEK293, Fluo-4 calcium fluorescence, FDSS. activation (ratio percentage), % at 10 µM. 1,200 tested, 13% active;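 active = ratio at least 3 SD above the weak peptide control, stable starting fluorescence, no direct agonism earlier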;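 note: compound followed by low BAM8-22 agonist challenge near EC20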
# HEK293 Ca flux = activity in parental HEK293 cells lacking MrgX1 | 4,000 tested, 2% active | shares compounds with MrgX1 antag | AID 624111 | fluorescence ratio F(max-min)/F0 at 10 µM | Fluo-4 calcium fluorescence, FDSS;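 active = duplicate-averaged calcium fluorescence ratio at least three times the standard deviation of buffer wells, a nonspecific response in parental cells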
# HEK293 Ca counter = MrgX1 allosteric activator counter-screen hit in parental HEK293 cells; shares compounds with MrgX1 antag; parental HEK293 calcium flux, Fluo-4 fluorescence ratio; hits give high values; fluorescence ratio F(max-min)/F0 at 10 µM; 4,000 tested, 0.4% active;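 active = calcium fluorescence ratio, averaged over duplicates, at least 3 SD of the buffer-well ratio, meaning a nonspecific response in receptor-free cells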;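 note: untransfected parental HEK293 lacking MrgX1 used as counterscreen for MrgX1 allosteric activators; fluorescence change taken during the second addition on a kinetic imager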
# HEK293 Ca cntr2 = MrgX1 activator counter-screen hit in parental HEK293 cells; 4,000 tested, 8.7% active; AID 624115; fluorescence ratio F(max-min)/F0 at 10 µM; Fluo-4 calcium fluorescence (FDSS); hits give high values; shares compounds with MrgX1 antag;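 active = calcium fluorescence ratio at least three times the spread of buffer wells, meaning a non-specific response in parental cells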
# The depositor's hits bear a star; i = inactive; . = no result shown.
SMILES,MrgX1 ag,RGS4 block,MrgX1 allo act,RGS4 pot,MrgX1 antag,MrgX1 allo conf,HEK293 Ca flux,HEK293 Ca counter,HEK293 Ca cntr2
N#CC(C(=O)NC1CC1)c1nc2ccccc2nc1N1CCN(C/C=C/c2ccccc2)CC1 (stereo unspecified),i,i,9.3*,i,i,i,i,i,i
c1csc(-c2nnc3ccccn23)c1,i,i,i,i,i,.,.,.,.
COCc1cc(SC2CCCCC2)nc(C)n1,i,i,15*,i,i,i,i,i,i
N=C1/C(=C\c2ccc(OC(=O)c3ccco3)cc2)C(=O)N=C2SC=NN12,.,i,.,i,.,.,.,.,.
CCOC(=O)c1c2ccccc2[n+]([O-])n1CCO,i,i,i,i,i,.,.,.,.
COc1ccc(N2CCN(C(c3cccs3)C(C)NS(C)(=O)=O)CC2)cc1 (stereo unspecified),i,i,i,i,i,.,.,.,.
Cc1nc2ccccn2c1C(=O)N/N=C/c1ccc([N+](=O)[O-])cc1,i,i,i,i,i,.,.,.,.
CC1CCCC(C)N1C(=O)c1cc(-c2ccc3c(c2)OCO3)on1 (stereo unspecified),i,i,11*,i,i,i,i,i,i
O=C(c1ccc(F)cc1)n1c(NCc2ccccc2)n[nH]c1=S,i,i,7.3*,i,i,i,i,i,i
O=C(CSc1nnc(CNC(=O)c2ccccc2F)o1)NC1CCCCC1,i,i,6.5*,i,i,i,i,i,i
O=C(Nc1nc2n(n1)C(c1ccccc1)CC(c1ccc(Cl)cc1)N2)c1ccco1 (stereo unspecified),i,i,7.3*,i,i,i,i,i,i
Cc1cccc(CCNC(=O)C2CCN(S(=O)(=O)c3ccccc3)CC2)c1,i,i,11*,i,i,i,i,i,i
O=C(OCc1ccc([N+](=O)[O-])cc1)c1ccc2ccccc2n1,i,i,i,i,i,.,.,.,.
N/C(=N\OC(=O)c1cccnc1)c1ccccc1Cl,i,i,i,i,i,.,.,.,.
Cc1nn(-c2ccccc2)c(C)c1NC(=O)COc1ccc(Br)cc1Cl,i,i,i,i,i,.,.,.,.
Cc1ccc(OCC(=O)Nc2ccccc2N2CCOCC2)c(C)c1,i,i,9.9*,i,i,i,i,i,i
CCCn1c(=O)c(C(=O)NCCCc2ccccc2)c(O)c2ccccc21,i,i,6.8*,i,i,i,i,i,i
C#CCOCCOCCOCCNc1nc(N2CCN(C(=O)CCCCCCCCCCNC(=O)Cn3cc(CCCCCN)nn3)CC2)nc(N2CCN(C(=O)CCCCCCCCCCNC(=O)[C@H](CO)n3cc(CCCCCN)nn3)CC2)n1,i,.,i,.,i,.,.,.,.
Cc1cc(C)c(C#N)c(Sc2ccc(N)cc2)n1,i,i,12*,i,i,i,i,i,i
Cc1ccc(Nc2cc(C)c3ccc(O)cc3n2)cc1C,i,i,10*,i,i,i,i,i,i
COc1cc2nc(N(CCCN(C)C)C(=O)c3ccc(S(=O)(=O)N(C)C4CCCCC4)cc3)sc2cc1OC,i,i,i,i,i,.,.,.,.
O=C(COC(=O)Cc1ccc(Cl)cc1)Nc1ccc(OC(F)F)cc1,i,i,i,i,i,.,.,.,.
Cn1c(=NC(=O)C2CC2)sc2cccc(F)c21,i,i,11*,i,i,i,i,i,i
CNc1ccc(C(=O)N2CCN(S(=O)(=O)c3ccc4c(c3)OCCCO4)CC2)cc1[N+](=O)[O-],i,i,i,i,i,.,.,.,.

# Screens: PubChem, Johns Hopkins Ion Channel Center
